Drawing on ChEMBL document CHEMBL4477178, “Biflorin, Isolated from the Flower Buds of Syzygium aromaticum L., Suppresses LPS-Induced Inflammatory Mediators via STAT1 Inactivation in Macrophages and Protects Mice from Endotoxin Shock” (J Nat Prod, 2016), this text covers inhibition, Activity and inhibition in vivo for one compound.

Structures are written as SMILES. Calls of active or inactive are those of the source. No cut-off for these calls is given here.

The subject of assay [1] is RAW264.7. The experiment in a line: Antiinflammatory activity in mouse RAW264.7 cells assessed as inhibition of LPS-induced TNF-alpha mRNA expression at 60 uM after 2 to 12 hrs by qRT-PCR method. In kind it is functional, cell-based. In outline:
(§1)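 RAW 264.7 stimulated with LPS 10 ng/mL with or without 60 μM for 2, 4, 6 and 12 h. Total RNA (1 μg) reverse-transcribed with MuLV RT and random primer; SYBR green real-time qPCR with gene-specific primers, triplicate Ct normalized to β-actin. Mean ± SD, three independent experiments.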

Assay [2] has as its system RAW264.7. The experiment in a line: Antiinflammatory activity in mouse RAW264.7 cells assessed as downregulation of LPS-induced TNF-alpha expression at 60 uM preincubated for 1 hr followed by LPS challenge for 6 to 12 hrs by luciferase reporter gene assay. In kind it is functional, cell-based. In short, it runs like this: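 RAW 264.7 transiently cotransfected with promoter-luciferase construct (pGL3-iNOS, pGL3-COX-2 or pTNF-α-luc) plus phRL-TK internal control; 6 h after transfection pretreated 1 h with 60 μM, then LPS 10 ng/mL for 6 or 12 h. Cells washed in cold PBS, lysed, luciferase read. Mean ± SD, three independent experiments.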
In general terms: Reporter assays use an easily measured gene product as a stand-in for the process of interest.

Assay [3] concerns Mus musculus. The assay is described as follows: Inhibition of LPS-induced TNF-alpha mRNA expression in C57BL/6 mouse liver at 10 mg/kg, ip pretreated for 1 hr followed by LPS challenge for 6 hrs by qRT-PCR method. In kind it is functional, organism-based. In short, it runs like this: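 Male C57BL/6 mice given 10 mg/kg i.p. or vehicle 1 h before LPS (Salmonella enterica, 25 mg/kg i.p.); liver collected 6 h after LPS, frozen at −80 °C. Liver mRNA by SYBR qRT-PCR normalized to β-actin; protein by Western blot for p-STAT1 (Y701, S727). Eight mice per group; mean ± SD.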
(In qPCR the cycle at which signal appears reflects the starting amount.)

The subject of assay [4] is Rattus norvegicus. The assay is described as follows: Antiinflammatory activity in Sprague-Dawley rat assessed as inhibition of croton oil-induced ear edema at 15 mg/kg, ip administered 1 hr before croton oil challenge measured after 3 hrs post challenge relative to control. Type of assay: functional. In short, it runs like this:
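Male SD rats given compound i.p. (5, 10 or 15 mg/kg) 1 h before topical croton oil (5% in 100 μL acetone) on the inner right ear; the left ear received acetone alone. After 3 h, rats were killed and 6 mm ear punches were taken and measured for thickness. Inhibition calculated relative to the croton-oil-only group; seven rats per group.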

For assay [5], the system named is Rattus norvegicus. The assay is described as follows: Antiinflammatory activity in Sprague-Dawley rat assessed as reduction in carrageenan induced paw edema at 10 mg/kg, ip administered 1 hr before carrageenan challenge measured at 3 hrs post challenge relative to control. In kind it is functional. In short, it runs like this:
(§2)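 SD rats given compound i.p. (5, 10 or 15 mg/kg) 1 h before subplantar injection of 1% carrageenan in saline (0.1 mL) into the right hind paw. Paw volume measured by plethysmometer at 1, 3 and 5 h. Edema compared with the carrageenan-only group; seven rats per group.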

Assay [6] addresses T1, Signal transducer and activator of transcription 1 (Mus musculus) (UniProt P42225).
T1 sequence (whole entry): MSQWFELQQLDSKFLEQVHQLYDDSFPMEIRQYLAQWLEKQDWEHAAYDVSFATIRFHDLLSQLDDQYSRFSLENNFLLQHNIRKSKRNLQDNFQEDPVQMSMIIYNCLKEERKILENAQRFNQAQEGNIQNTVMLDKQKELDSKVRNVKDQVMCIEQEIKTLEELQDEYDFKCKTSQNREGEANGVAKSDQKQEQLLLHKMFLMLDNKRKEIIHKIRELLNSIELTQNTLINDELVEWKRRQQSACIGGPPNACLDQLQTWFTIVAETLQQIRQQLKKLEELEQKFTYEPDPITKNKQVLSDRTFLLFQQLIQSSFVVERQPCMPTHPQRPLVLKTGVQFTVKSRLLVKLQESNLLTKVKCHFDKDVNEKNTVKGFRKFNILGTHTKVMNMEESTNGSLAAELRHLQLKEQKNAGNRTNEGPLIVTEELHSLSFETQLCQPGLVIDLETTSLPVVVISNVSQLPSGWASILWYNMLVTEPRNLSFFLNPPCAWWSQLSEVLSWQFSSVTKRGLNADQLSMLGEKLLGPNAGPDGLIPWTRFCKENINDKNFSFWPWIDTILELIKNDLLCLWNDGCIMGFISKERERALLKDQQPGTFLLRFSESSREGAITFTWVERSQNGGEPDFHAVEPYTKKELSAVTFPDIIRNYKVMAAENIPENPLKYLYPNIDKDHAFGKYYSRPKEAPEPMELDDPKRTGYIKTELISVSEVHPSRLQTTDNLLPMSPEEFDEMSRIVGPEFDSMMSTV
The experiment in a line: Inhibition of LPS-induced STAT1 phosphorylation at S727 in C57BL/6 mouse peritoneal macrophages at 15 to 60 uM preincubated for 1 hr followed by LPS challenge for 30 mins by Western blot analysis. In short, it runs like this:
(§3)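 Thioglycolate-elicited C57BL/6 peritoneal macrophages pretreated 1 h at 15, 30 or 60 μM, then LPS 10 μg/mL: 120 min for p-STAT1 Y701, 30 min for p-STAT1 S727, 60 min for p-STAT3 Y705. Western blot with phospho-specific and total STAT antibodies, β-actin control; three independent experiments.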

Assay [7] concerns Rattus norvegicus. The experiment in a line: Antiinflammatory activity in Sprague-Dawley rat assessed as reduction in carrageenan induced paw edema at 15 mg/kg, ip administered 1 hr before carrageenan challenge measured at 3 hrs post challenge relative to control. Type of assay: functional. In short, it runs like this:
as §2
(The carrageenan paw model is a standard test of acute inflammation.)

In assay [8] the test system is RAW264.7. The assay is described as follows: Antiinflammatory activity in mouse RAW264.7 cells assessed as inhibition of LPS-induced IL-6 mRNA expression at 60 uM after 2 to 12 hrs by qRT-PCR method. Type of assay: functional, cell-based. In short, it runs like this: as §1
Assay [9] has as its system RAW264.7. The experiment in a line: Antiinflammatory activity in mouse RAW264.7 cell lysate assessed as inhibition of LPS-induced iNOS expression preincubated for 1 hr followed by LPS challenge for 24 hrs by Western blot analysis. In kind it is functional, cell-based. In short, it runs like this:
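RAW 264.7 (DMEM, 10% FBS, 37 °C, 5% CO2) pretreated 1 h at 15, 30 or 60 μM, then LPS 10 ng/mL for 24 h. Lysates run on 10–12% SDS-PAGE, blotted to PVDF, probed with iNOS or COX-2 antibody (1:1000, overnight 4 °C), HRP secondary, ECL; densitometry vs β-actin. Mean ± SD of three independent experiments.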

Assay [10] has as its target T1, Signal transducer and activator of transcription 1 (Mus musculus). The experiment in a line: Inhibition of LPS-induced STAT1 phosphorylation at Y701 in C57BL/6 mouse peritoneal macrophages at 15 to 60 uM preincubated for 1 hr followed by LPS challenge for 120 mins by Western blot analysis. In outline: as §3
The target of assay [11] is MAP kinase p38 (Mus musculus) (UniProt P47811+O08911+Q9WUI1+Q9Z1B7). The experiment in a line: Inhibition of LPS-induced p38 MAPK phosphorylation in mouse RAW264.7 cells preincubated for 1 hr followed by LPS challenge for 30 mins by Western blot analysis. Type of assay: cell-based. In short, it runs like this: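 RAW 264.7 pretreated 1 h at 15, 30 or 60 μM, then LPS 10 ng/mL for 30 min. Lysates Western-blotted for p-p38, p38, p-JNK, JNK, p-ERK, ERK with β-actin control; ECL, densitometry. Three independent experiments.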

The test system of assay [12] is Peritoneal macrophage. The experiment in a line: Antiinflammatory activity in C57BL/6 mouse peritoneal macrophages assessed as inhibition of LPS-induced TNF-alpha production at 60 uM preincubated for 1 hr followed by LPS challenge for 48 hrs by ELISA method. In kind it is functional. The conditions noted are these: C57BL/6, Peritoneal macrophage.

By inhibition is commonly meant the drop in the measured response relative to a control, in per cent. In general, inhibition in vivo refers to the drop in the measured response relative to a control, in per cent. Regarding `Cc1cc(=O)c2c(O)c([C@@H]3O[C@H](CO)[C@@H](O)[C@H](O)[C@H]3O)c(O)cc2o1` [BIFLORIN], the inhibition entry in assay [1], in [3], in assay [6], in assay [8] and in [10] was “Active” each time. Moreover, the result in assay [2] was Active. The inhibition in vivo at 15 mg/kg was found to be 74.7% in assay [4] and 60% in assay [7]. Moreover, the inhibition in vivo at 10 mg/kg in assay [5] worked out at 48%. The inhibition entry in assay [9] and in [11] was “Dose-dependent effect” in each case. In [12], the inhibition at 60 µM is 77.5%.
